Data taken from PubChem BioAssay AID504768 (Southern Research Specialized Biocontainment Screening …, 2011).

Experiment: protection of E. coli UTI89 from K1F – UTI89 strain, C7 control, set 4, capsule biogenesis inhibitor project, confirmation (AID 504768)
Conditions: OD600, at 300 µM (top of the series); inhibition of phage lysis: at the top concentration;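 active = phage lysis blocked by at least 50% at any tested concentration; inactive = the rest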
Outline: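 Assay system: E. coli UTI89 (K1) and kpsM mutant bacterial cultures / Benchmarks: phage-resistant kpsM mutant culture as control / Schedule: 1.25 h at 37 °C pre-phage, 3 h post-infection read / Repeats: four replicate wells per compound concentration / Reagent: K1F phage infection / Detection: absorbance at 600 nm (OD600) / Compound: 1% DMSO final in wells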

Inhibition of phage lysis, inactive:
O=C(Nc1nc2c(F)cc(F)cc2s1)c1cccnc1 0%
O=C(Nc1nc2c(Cl)cc(Cl)cc2s1)c1ccccn1 0%
O=C(Nc1nc2ccccc2s1)c1ccncc1 0%
O=C(Nc1nc2c(F)cc(F)cc2s1)c1ccccc1 0%
O=C(Nc1nc2c(F)cc(F)cc2s1)c1ccncc1 0%
O=C(Nc1nc2ccc(F)cc2s1)c1ccccn1 0%
Cc1cc(C)c2nc(NC(=O)c3ccccn3)sc2c1 0%
O=C(Nc1nc2c(F)cccc2s1)c1ccccn1 0%
O=C(Nc1nc2ccccc2s1)c1cccnc1 0%
